Source: PubChem BioAssay AID540295 (The Scripps Research Institute Molecular Screening Center, 2011)
Hit rate of the full screen: of about 360,000 compounds, about 1,700 (0.47%) were called active.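 How the source made its calls: active means inhibition above its plate's cutoff, the mean of tested wells on that plate plus 3 SD (cut at about 29% in these data); inactive means the rest.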 The full list was thinned out, with actives kept by preference.

target: Melanocortin receptor 4 (Homo sapiens) (UniProt P32245); assay: MC4R antagonists of cAMP signaling, primary screen, cell-based, TR-FRET, antagonist arm of biased-ligand search (AID 540295); settings: MC4R-expressing cells, MTII-stimulated cAMP, LANCE TR-FRET; at 6.5 µM; active compounds read high;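 further: 0% = Melanotan II alone and 100% = Melanotan II plus saturating MCL0020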
Sequence (P32245 whole entry, looked up): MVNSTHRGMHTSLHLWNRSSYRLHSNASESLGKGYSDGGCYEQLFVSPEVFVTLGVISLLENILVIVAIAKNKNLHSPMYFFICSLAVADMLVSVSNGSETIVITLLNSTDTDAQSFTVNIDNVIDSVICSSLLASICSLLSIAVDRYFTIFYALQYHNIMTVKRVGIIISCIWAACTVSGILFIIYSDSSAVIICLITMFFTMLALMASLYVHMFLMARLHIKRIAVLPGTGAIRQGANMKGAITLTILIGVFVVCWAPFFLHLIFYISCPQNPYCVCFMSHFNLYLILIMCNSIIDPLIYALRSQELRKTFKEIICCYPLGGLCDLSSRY
Procedure, shortened: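 System: U2OS cells stably expressing human melanocortin 4 receptor (MC4R). Reagent: Melanotan II challenge after compound preincubation. Doses: 6.5 µM. Times: 30-min compound, 1-h challenge, 1-h detection, room temperature. Measured by: TR-FRET with Eu-cAMP and labeled anti-cAMP, 671 nm. Replicates: singlicate.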

| SMILES | inhibition |
| --- | --- |
| CCCCC1N2CC3([N+](=O)[O-])CN1CC([N+](=O)[O-])(C2)C3(C)C (stereo not given) | 1.22% (inactive) |
| Cc1ccc(N(C(=O)c2snc(C(N)=O)c2N)C(C(=O)NCC2CCCO2)c2c[nH]c3ccccc23)cc1 (stereo not given) | 21.4% (inactive) |
| C/C(=N\OCC(=O)Nc1ccc(Br)cc1)c1cccs1 | -1.35% (inactive) |
| Cc1ccc(S(=O)(=O)Nc2nc(C)cc(-n3nc(C)cc3C)n2)cc1 | 14.3% (inactive) |
| Cc1c(CCC(=O)O)c(=O)oc2cc(OCc3ccc(Br)cc3)ccc12 | 29.8% (active) |
| COc1ccc(-c2ccc(CCC(=O)O)n2NC(=O)c2ccc(C(C)(C)C)cc2)cc1 | 11.2% (inactive) |
| COc1ccc(CCNC(=O)CSCc2ccc(Br)cc2)cc1OC | 1.08% (inactive) |
| CCc1nn(CCCC(=O)Nc2ccc(C)cc2C)c(=O)c2cc3occc3n12 | -1.71% (inactive) |
| CC(C)Cc1nc(N2CCOCC2)c(C#N)c2c1CCC2 | 8.79% (inactive) |
| Cc1ccc(S(=O)(=O)NC(C(=O)N2CCOCCOCCOCCOCC2)c2ccccc2)cc1 (stereo not given) | -0.07% (inactive) |
| CN(C)C(CNC(=O)c1cccc(C#N)c1)c1ccco1 (stereo not given) | 0.76% (inactive) |
| NCCCNC(=S)NCCCN(Cc1ccc(Cl)cc1)c1ccc(Br)cn1 | 3.71% (inactive) |
| COc1ccccc1NC(=O)c1ccc2nc(N3C(=O)CCC3=O)sc2c1 | 35.1% (active) |
| O=C(Nc1nnc(Cc2ccc(Cl)cc2)s1)c1cccnc1 | 33.8% (active) |
| O=c1c2cc(Br)ccc2nc(-c2cccc(Cl)c2)n1O | 2.37% (inactive) |
| Cc1cc(=O)oc2c3c(cc(OCC(=O)NCc4ccccn4)c12)OC(C)(C)CC3 | -0.73% (inactive) |
| CCc1nc2ccc(C(=O)N3CCC(O)(Cc4ccccc4)CC3)cn2c1N(C)C(=O)Cc1ccccc1 | 9.63% (inactive) |
| CCOc1ccc(CCNC(=O)CN2C(=O)NC3(CCc4ccccc43)C2=O)cc1OCC (stereo not given) | 7.52% (inactive) |
| Cc1ccc(S(=O)(=O)N(C)CC(=O)OCC(=O)Nc2ccccc2)cc1 | 34.1% (active) |
| O=C(Nc1ccccc1F)c1cc(S(=O)(=O)N2CCCCC2)cs1 | 3.77% (inactive) |

| SMILES | inhibition |
| --- | --- |
| Cc1ccc(SC(C)C(=O)NCc2ccc(F)cc2)cc1 (stereo not given) | -3.51% (inactive) |
| COc1ccc(OC)c(S(=O)(=O)Nc2c(C)nn(C)c2C)c1 | -0.88% (inactive) |
| CC(=O)c1ccccc1NC(=O)COC(=O)C1COc2ccccc2O1 (stereo not given) | 16.3% (inactive) |
| Cc1cccc(-n2ncc(Cl)c(Cl)c2=O)c1 | 27.8% (inactive) |
| CCCOc1ccc(F)cc1-c1cc(C(=O)Nc2ccc(F)c(Cl)c2)[nH]n1 | 3.21% (inactive) |
| CN(c1ccccc1)S(=O)(=O)c1ccc(NC(=O)COc2ccccc2)cc1 | -6.55% (inactive) |
| CN(CCC#N)c1ncnc2scc(-c3ccccc3)c12 | -6.59% (inactive) |
| Cn1c(SCc2ccc(F)cc2)nnc1-c1ccncc1 | 0.33% (inactive) |
| COc1cccc(NC(=O)c2nn(-c3ccc(OC)cc3OC)c(=O)c3ccccc23)c1 | -1.09% (inactive) |
| Cc1ccc(NC(=O)COC(=O)C2CC2)cc1S(=O)(=O)N1CCOCC1 | 5.97% (inactive) |
| Cc1ccc(NC(=O)C2CC2c2ccccc2)cc1 (stereo not given) | 0.14% (inactive) |
| COC(=O)[C@H](C)[C@H]1C[C@]1(C)[C@H](NC(=O)OCc1ccccc1)c1ccccc1 | 5.83% (inactive) |
| COC(=O)[C@@H](Cc1ccccc1)NC(=O)NCCc1ccccc1 | 23.7% (inactive) |
| O=C(c1ccccc1)N1CCN(c2cc(-c3ccccc3)nc3cc(-c4cccc(Cl)c4)nn23)CC1 | 1.52% (inactive) |
| S=C(Cc1ccc(Cl)cc1)N1CCOCC1 | 2.15% (inactive) |
| O=C(CN1CCCSc2ccccc21)N1CCN(S(=O)(=O)c2cccc(F)c2)CC1 | 5.01% (inactive) |
| CCCCCCCC(=O)OC(CN1CCCCCC1)CN1CCCC1=O (stereo not given) | 3.62% (inactive) |
| Cn1cccc1C1(C(F)(F)F)NCCNC1=O (stereo not given) | 1.67% (inactive) |
| Cc1ccc(C)c(OCCC(=O)OCC(=O)c2ccc3c(c2)NC(=O)CO3)c1 | 2.21% (inactive) |
| CCN1CCN(C(=O)CN(C)S(=O)(=O)c2ccc(OC)cc2)CC1 | 9.54% (inactive) |

| SMILES | inhibition |
| --- | --- |
| CCn1c2ccccc2c2cc(NC(=O)COC(=O)c3cc(S(=O)(=O)N4CCCCC4)ccc3Cl)ccc21 | -0.18% (inactive) |
| Cn1c(=O)c2c(nc(N3CCCCCC3)n2CC(O)COc2ccc(Cl)cc2)n(C)c1=O (stereo not given) | 19.6% (inactive) |
| COc1ccc(CCNC(=O)c2cnc(Cl)c(Cl)c2)cc1 | 29.6% (active) |
| Cc1ccc(SC(CC(=O)c2ccc(C(C)(C)C)cc2)C(=O)O)cc1 (stereo not given) | 31.2% (active) |
| CCCS(=O)(=O)NC(=O)C1(C)CCCN(C(=O)c2ccnc(Cl)c2)C1 (stereo not given) | -1.37% (inactive) |
| Cc1ccc(S(=O)(=O)CCC(=O)OCC(=O)N(C)Cc2ccccc2)cc1 | 33.6% (active) |
| Cc1ccc(Nc2cc(C)nc3c(C)ccc([N+](=O)[O-])c23)cc1 | -5.69% (inactive) |
| COc1ccc(NS(=O)(=O)c2ccc(C)c(C(=O)NNC(=O)c3csc(N4CCOCC4)n3)c2)cc1 | -2.21% (inactive) |
| COc1ccc(NC(=O)CN2C(=O)NC(C)(c3ccccc3)C2=O)cn1 (stereo not given) | -0.87% (inactive) |
| Cc1ccc(CSc2nnc(-c3cnccn3)n2C)cc1 | 29.1% (active) |
| COC(=O)C1=C(C)N(C)C(=O)NC1c1ccc([N+](=O)[O-])o1 (stereo not given) | -8.39% (inactive) |
| O=C(Nc1nccs1)c1cc(S(=O)(=O)N2CCOCC2)c(Cl)cc1Cl | 35.1% (active) |
| COc1ccc(-n2nc(C(=O)Nc3cc(OC)c(OC)c(OC)c3)c3ccccc3c2=O)c(OC)c1 | 31.6% (active) |
| CC(Sc1ccc(S(=O)(=O)N2CCN(C)CC2)cn1)C(=O)NC1CCCC(C)C1C (stereo not given) | -2.08% (inactive) |
| CN(C)c1ccc(C2Nc3ccccc3C(=O)N2NS(=O)(=O)c2ccccc2)cc1 (stereo not given) | -6.61% (inactive) |
| CC12CCC(=O)C=C1CCC1C2C(O)CC2(C)C1CCC2(O)C(O)CO (stereo not given) | 1.23% (inactive) |
| O=C(NCCc1c[nH]c2ccccc12)c1cc2ccccc2oc1=O | -0.76% (inactive) |
| COC(=O)c1c(C)[nH]c(C)c1-c1ccc([N+](=O)[O-])cc1 | -0.44% (inactive) |
| Cc1ccc2c(cnn2C(=O)CCC(=O)NC2CCCC2)c1 | -3.58% (inactive) |
| O=C(Nc1ccc(F)c([N+](=O)[O-])c1)C1CC(=O)N(Cc2ccccc2)C1 (stereo not given) | 35.5% (active) |
